Activity calls are given as the source filed them. The calls are words filed in the database; no cut-off is given here.
Legend:
Rattus norvegicus [1] = assay: Antiinflammatory activity in Wistar rat pain model assessed as inhibition of DABK-induced paw oedema at 1 mg/kg, po administered 30 mins before DABK challenge measured by plethysometric analysis; format: functional
Summary of the method: (§1)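 Male Wistar rats, 120–150 g, LPS-pretreated; oral dosing in 5% (v/v) Tween 80 in saline before DABK injection. Paw volume by plethysmometer at 0, 10, 20, 30 min post-DABK; maximum edema volume taken. Percent inhibition from treated group means versus simultaneous vehicle means; ANOVA with Dunnett's test versus vehicle.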

Rattus norvegicus [2] = assay: Antiinflammatory activity in Wistar rat pain model assessed as inhibition of DABK-induced paw oedema at 3 mg/kg, po administered 30 mins before DABK challenge measured by plethysometric analysis; format: functional; summary of the method: as §1
Rattus norvegicus [3] = assay: Antiinflammatory activity in Wistar rat pain model assessed as inhibition of DABK-induced paw oedema at 10 mg/kg, po administered 30 mins before DABK challenge measured by plethysometric analysis; format: functional; summary of the method: as §1
Rattus norvegicus [4] = assay: Antihyperalgesic activity in Sprague-Dawley rat assessed as decrease in CFA-induced joint pain at 1 to 3 mg/kg, po administered 3 days post CFA challenge; format: functional, organism-based
Summary of the method: (§2)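 Knee monoarthritis induced by intra-articular CFA (0.1 ml); joint pain read as hind-limb weight-bearing deficit on an incapacitance tester (difference between un-injected and injected limbs as % of total hind-limb weight). Rats with post-CFA baseline 20–60% enrolled and randomized to equalize baselines; oral dosing on Day 3 post-CFA in 5% Tween 80 in saline; readings pre-dose and 0.5, 1, 2, 3, 4 h post-dose; change from baseline at maximum effect.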

B1 bradykinin receptor [5] = target: T1, B1 bradykinin receptor (Homo sapiens, UniProt P46663); assay: Binding affinity to human bradykinin B1 receptor
T1 sequence (P46663 whole entry): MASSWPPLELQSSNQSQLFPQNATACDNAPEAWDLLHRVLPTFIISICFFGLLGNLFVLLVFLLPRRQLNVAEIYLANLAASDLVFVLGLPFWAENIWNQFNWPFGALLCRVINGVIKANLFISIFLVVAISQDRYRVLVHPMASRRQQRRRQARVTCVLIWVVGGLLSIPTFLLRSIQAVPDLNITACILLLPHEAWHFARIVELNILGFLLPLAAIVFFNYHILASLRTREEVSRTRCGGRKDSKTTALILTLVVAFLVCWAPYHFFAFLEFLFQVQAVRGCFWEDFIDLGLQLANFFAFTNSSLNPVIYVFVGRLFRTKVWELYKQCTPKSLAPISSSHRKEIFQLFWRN

Liver microsomes [6] = assay: Intrinsic clearance in human liver microsomes assessed per gram of liver at 2.5 uM after 20 mins; format: ADME, Microsome
Liver microsomes [7] = assay: Intrinsic clearance in rat liver microsomes assessed per gram of liver at 2.5 uM after 20 mins; format: ADME, Microsome
B1 bradykinin receptor [8] = target: T2, B1 bradykinin receptor (Rattus norvegicus, UniProt P97583); assay: Antagonist activity at rat bradykinin B1 receptor; format: functional
T2 sequence (P97583 whole entry): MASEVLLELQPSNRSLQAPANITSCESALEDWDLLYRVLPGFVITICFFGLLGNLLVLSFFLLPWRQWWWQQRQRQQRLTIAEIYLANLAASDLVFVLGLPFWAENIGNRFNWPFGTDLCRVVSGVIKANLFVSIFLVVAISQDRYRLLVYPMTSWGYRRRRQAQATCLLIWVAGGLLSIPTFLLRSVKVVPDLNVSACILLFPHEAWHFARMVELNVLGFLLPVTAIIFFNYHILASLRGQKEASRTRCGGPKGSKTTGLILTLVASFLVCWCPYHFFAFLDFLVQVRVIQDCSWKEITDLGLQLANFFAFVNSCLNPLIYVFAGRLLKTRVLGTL

[9] = target: T3, B2 bradykinin receptor (Homo sapiens) (UniProt P30411); assay: Antagonist activity at human bradykinin B2 receptor at 1 uM; format: functional; set-up: scale not given: the % may be the effect or the level left
T3 sequence (whole entry): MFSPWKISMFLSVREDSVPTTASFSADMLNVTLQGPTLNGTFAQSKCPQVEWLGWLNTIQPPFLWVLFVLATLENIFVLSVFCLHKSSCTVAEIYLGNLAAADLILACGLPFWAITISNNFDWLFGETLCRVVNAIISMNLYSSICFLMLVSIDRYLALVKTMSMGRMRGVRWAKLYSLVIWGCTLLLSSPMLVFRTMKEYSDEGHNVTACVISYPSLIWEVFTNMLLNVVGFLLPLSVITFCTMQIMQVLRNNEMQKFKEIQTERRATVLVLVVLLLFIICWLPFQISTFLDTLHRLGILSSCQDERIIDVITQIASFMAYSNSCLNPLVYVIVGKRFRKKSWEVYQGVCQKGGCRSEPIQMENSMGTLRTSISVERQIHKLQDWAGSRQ

Rattus norvegicus [10] = assay: Antiinflammatory activity in Wistar rat pain model assessed as inhibition of DABK-induced paw oedema at 0.03 mg/kg, po administered 120 mins before DABK challenge measured by plethysometric analysis; format: functional; summary of the method: as §1
Rattus norvegicus [11] = assay: Antiinflammatory activity in Wistar rat pain model assessed as inhibition of DABK-induced paw oedema at 0.1 mg/kg, po administered 120 mins before DABK challenge measured by plethysometric analysis; format: functional; summary of the method: as §1
Rattus norvegicus [12] = assay: Antiinflammatory activity in Wistar rat pain model assessed as inhibition of DABK-induced paw oedema at 0.3 mg/kg, po administered 120 mins before DABK challenge measured by plethysometric analysis; format: functional; summary of the method: as §1
Rattus norvegicus [13] = assay: Antiinflammatory activity in po dosed Wistar rat pain model assessed as inhibition of DABK-induced paw oedema administered 120 mins before DABK challenge measured by plethysometric analysis; format: functional, organism-based; summary of the method: as §1
Rattus norvegicus [14] = assay: Antihyperalgesic activity in po dosed Sprague-Dawley rat assessed as decrease in CFA-induced joint pain administered 3 days post CFA challenge; format: functional, organism-based; summary of the method: as §2
Rattus norvegicus [15] = assay: Antiinflammatory activity in Wistar rat pain model assessed as inhibition of DABK-induced paw oedema at 0.3 mg/kg, po administered 60 mins before DABK challenge; format: functional; summary of the method: as §1
Rattus norvegicus [16] = assay: Antiinflammatory activity in Wistar rat pain model assessed as inhibition of DABK-induced paw oedema at 1 mg/kg, po administered 60 mins before DABK challenge; format: functional; summary of the method: as §1
Rattus norvegicus [17] = assay: Antiinflammatory activity in Wistar rat pain model assessed as inhibition of DABK-induced paw oedema at 3 mg/kg, po administered 60 mins before DABK challenge; format: functional; details: read-out: INH; summary of the method: as §1

## COc1ccc2cc(S(=O)(=O)N[C@H](CC(=O)N[C@H](Cc3ccc(CN4[C@H](C)CCC[C@@H]4C)cc3)C(=O)N(C)C(C)C)c3ccc4c(c3)OCO4)ccc2c1
Rattus norvegicus [1]
  inhibition in vivo at 1 mg/kg: 6%
Rattus norvegicus [2]
  inhibition in vivo at 3 mg/kg: 16%
Rattus norvegicus [3]
  inhibition in vivo at 10 mg/kg: 30%
Rattus norvegicus [4]
  Activity: Active

## O=C(CC1c2ccccc2CCN1S(=O)(=O)c1ccc(Cl)c(Cl)c1)Nc1ccc(N2CCC(N3CCCCC3)CC2)cc1 (centres undefined)
B1 bradykinin receptor [5]
  Ki: 138 nM

## COc1cccc2c1-c1ccccc1N(S(=O)(=O)c1ccc(Cl)c(Cl)c1)C2CC(=O)NCCc1ccc(C2=NCCN2)cc1 (centres undefined)
B1 bradykinin receptor [5]
  Ki: 1.7 nM
Liver microsomes [6]
  CLint: 1 mL/min/g
Liver microsomes [7]
  CLint: 2.6 mL/min/g
B1 bradykinin receptor [8]
  IC50: 21 nM

## O=C(CC1c2ccccc2CCN1S(=O)(=O)c1ccc(Cl)c(Cl)c1)NCCc1ccc(C2=NCCN2)cc1 (centres undefined)
B1 bradykinin receptor [5]
  Ki: 2.2 nM
Liver microsomes [6]
  CLint: 4.2 mL/min/g
Liver microsomes [7]
  CLint: 1.9 mL/min/g

## O=C(CC1c2ccccc2CCN1S(=O)(=O)c1ccc(Cl)c(Cl)c1)N[C@H]1CC[C@H](CCC2=NCCN2)CC1 (some centres undefined)
B1 bradykinin receptor [5]
  Ki: 1 nM
Liver microsomes [6]
  CLint: 12.5 mL/min/g
Liver microsomes [7]
  CLint: 1.1 mL/min/g

## COc1cccc2c1-c1ccccc1N(S(=O)(=O)c1ccc(Cl)c(Cl)c1)C2CC(=O)N[C@H]1CC[C@H](CCN2CCCC2)CC1 (some centres undefined)
B1 bradykinin receptor [5]
  Ki: 8.9 nM
Liver microsomes [6]
  CLint: 1.1 mL/min/g
Liver microsomes [7]
  CLint: 1.8 mL/min/g
B1 bradykinin receptor [8]
  IC50: 43 nM
[9]
  Activity: 5.8%
Rattus norvegicus [10]
  inhibition in vivo at 0.03 mg/kg: 19%
Rattus norvegicus [11]
  inhibition in vivo at 0.1 mg/kg: 27%
Rattus norvegicus [12]
  inhibition in vivo at 0.3 mg/kg: 54%
Rattus norvegicus [13]
  inhibition: Dose-dependent effect
Rattus norvegicus [14]
  Activity: Dose-dependent effect

## O=C(CC1CCc2ccccc2N1S(=O)(=O)c1ccc(Cl)c(Cl)c1)Nc1ccc(N2CCC(N3CCCCC3)CC2)cc1 (centres undefined)
B1 bradykinin receptor [5]
  Ki: 628 nM

## O=C(O)Cc1ccccc1Nc1c(Cl)cccc1Cl [DICLOFENAC]
Rattus norvegicus [15]
  inhibition in vivo at 0.3 mg/kg: 23%
Rattus norvegicus [16]
  inhibition in vivo at 1 mg/kg: 24%
Rattus norvegicus [17]
  inhibition in vivo at 3 mg/kg: 35%
Rattus norvegicus [4]
  Activity: Active

## O=C(CC1COc2ccccc2N1S(=O)(=O)c1ccc(Cl)c(Cl)c1)NCCc1ccc(C2=NCCN2)cc1 (centres undefined)
B1 bradykinin receptor [5]
  Ki: 480 nM

## COc1ccc(S(=O)(=O)N2c3ccccc3-c3ccccc3C2CC(=O)NCCc2ccc(C3=NCCN3)cc2)cc1 (centres undefined)
B1 bradykinin receptor [5]
  Ki: 15.5 nM
Liver microsomes [6]
  CLint: 14.5 mL/min/g
Liver microsomes [7]
  CLint: 4.8 mL/min/g
B1 bradykinin receptor [8]
  IC50: 81 nM

## O=C(CC1CCc2ccccc2N1S(=O)(=O)c1ccc(Cl)c(Cl)c1)NCCN1CCN(c2ccncc2)CC1 (centres undefined)
B1 bradykinin receptor [5]
  Ki: 166 nM
Liver microsomes [6]
  CLint: 16.8 mL/min/g
Liver microsomes [7]
  CLint: 7.4 mL/min/g

## O=C(CC1c2cc(F)cc(F)c2-c2ccccc2N1S(=O)(=O)c1ccc(Cl)c(Cl)c1)NCCc1ccc(C2=NCCN2)cc1 (centres undefined)
B1 bradykinin receptor [5]
  Ki: 9.1 nM
Liver microsomes [6]
  CLint: 8 mL/min/g
Liver microsomes [7]
  CLint: 3.9 mL/min/g
B1 bradykinin receptor [8]
  IC50: 42 nM

## O=C(CC1CCc2ccccc2N1S(=O)(=O)c1ccc(Cl)c(Cl)c1)N[C@H]1CC[C@H](CCC2=NCCN2)CC1 (some centres undefined)
B1 bradykinin receptor [5]
  Ki: 4.3 nM
Liver microsomes [6]
  CLint: 9 mL/min/g
Liver microsomes [7]
  CLint: 0.6 mL/min/g

## O=C(CC1C(=O)Nc2ccccc2N1S(=O)(=O)c1ccc(Cl)c(Cl)c1)Nc1ccccc1 (centres undefined)
B1 bradykinin receptor [5]
  Ki: 1400 nM

## O=C(CC1CCc2ccccc2N1S(=O)(=O)c1ccc(Cl)c(Cl)c1)NCCc1ccc(C2=NCCN2)cc1 (centres undefined)
B1 bradykinin receptor [5]
  Ki: 6.3 nM
Liver microsomes [6]
  CLint: 7.1 mL/min/g
Liver microsomes [7]
  CLint: 2.6 mL/min/g

## Cc1ccc(S(=O)(=O)N2c3ccccc3-c3ccccc3C2CC(=O)NCCc2ccc(C3=NCCN3)cc2)cc1 (centres undefined)
B1 bradykinin receptor [5]
  Ki: 4.7 nM
Liver microsomes [6]
  CLint: 12.9 mL/min/g
Liver microsomes [7]
  CLint: 1.5 mL/min/g
B1 bradykinin receptor [8]
  IC50: 52 nM

## Cc1cc(C)c(S(=O)(=O)N2c3ccccc3-c3ccccc3C2CC(=O)NCCc2ccc(C3=NCCN3)cc2)cc1C (centres undefined)
B1 bradykinin receptor [5]
  Ki: 2.9 nM
Liver microsomes [6]
  CLint: 16.4 mL/min/g
Liver microsomes [7]
  CLint: 2.7 mL/min/g
B1 bradykinin receptor [8]
  IC50: 21 nM

## O=C(CC1c2ccccc2CCN1S(=O)(=O)c1ccc(Cl)c(Cl)c1)N1CCC(Cc2ccc(C3=NCCN3)cc2)CC1 (centres undefined)
B1 bradykinin receptor [5]
  Ki: 3.8 nM
Liver microsomes [6]
  CLint: 13.1 mL/min/g
Liver microsomes [7]
  CLint: 2.4 mL/min/g

## O=C(CC1Cc2ccccc2CN1S(=O)(=O)c1ccc(Cl)c(Cl)c1)NCCc1ccc(C2=NCCN2)cc1 (centres undefined)
B1 bradykinin receptor [5]
  Ki: 481 nM

## O=C(CC1c2ccccc2-c2ccccc2N1S(=O)(=O)c1ccc(Cl)c(Cl)c1)NCCc1ccc(C2=NCCN2)cc1 (centres undefined)
B1 bradykinin receptor [5]
  Ki: 3.1 nM
Liver microsomes [6]
  CLint: 9.8 mL/min/g
Liver microsomes [7]
  CLint: 2.5 mL/min/g
B1 bradykinin receptor [8]
  IC50: 28 nM

## O=C(CC1c2cc(F)ccc2-c2ccccc2N1S(=O)(=O)c1ccc(Cl)c(Cl)c1)NCCc1ccc(C2=NCCN2)cc1 (centres undefined)
B1 bradykinin receptor [5]
  Ki: 1.2 nM
Liver microsomes [6]
  CLint: 5.5 mL/min/g
Liver microsomes [7]
  CLint: 1.6 mL/min/g
B1 bradykinin receptor [8]
  IC50: 45 nM
